ChEMBL document CHEMBL2346664, “Synthesis, characterization and in vitro anticancer evaluation of novel 1,2,4-triazolin-3-one derivatives” (2013)

Columns and labels:
Type in all cases: functional
OVCAR-5 = assay: Growth inhibition of human OVCAR5 cells assessed as cell growth at 10 uM after 48 hrs by sulforhodamine B assay; details: OVCAR-5, 48 h, read-out: Activity
In short: (§1)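 NCI-60 single-dose screen at 10^-5 M. Cells plated at 5,000–40,000/well by doubling time and grown 24 h at 37 °C, 5% CO2, then drug added from DMSO stock for 48 h continuous exposure. Adherent cells fixed with cold TCA (final 10%), suspension cells with 16% TCA. SRB stain read at 515 nm. Reported as growth percent relative to untreated controls and time-zero plates.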

786-0 = assay: Growth inhibition of human 786-0 cells assessed as cell growth at 10 uM after 48 hrs by sulforhodamine B assay; details: 786-0, 48 h, read-out: Activity
In short: (§2)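 NCI-60 primary screen at a single dose of 10^-5 M. Output is mean growth percent of treated cells relative to untreated controls, where values between 0 and 100 indicate growth inhibition and values below 0 indicate cytotoxicity. Cells were plated 24 h before drug, incubated 48 h at 37 °C, 5% CO2, and stained with SRB after TCA fixation. Suspension cells were fixed with 80% TCA (16% final).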

OVCAR-3 = assay: Growth inhibition of human OVCAR3 cells assessed as cell growth at 10 uM after 48 hrs by sulforhodamine B assay; details: OVCAR-3, 48 h, read-out: Activity; in short: as §1
UO-31 = assay: Growth inhibition of human UO31 cells assessed as cell growth at 10 uM after 48 hrs by sulforhodamine B assay; details: UO-31, 48 h, read-out: Activity; in short: as §1
OVCAR-8 = assay: Growth inhibition of human OVCAR8 cells assessed as cell growth at 10 uM after 48 hrs by sulforhodamine B assay; details: OVCAR-8, 48 h, read-out: Activity; in short: as §1
[1] = Growth inhibition of human HCC2998 cells assessed as cell growth at 10 uM after 48 hrs by sulforhodamine B assay; details: HCC 2998, 48 h, read-out: Activity
In short: (§3)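 NCI-60 primary single-dose screen at 10^-5 M, 48 h continuous exposure. Adherent cells were fixed with cold TCA (10% final) and suspension cells with 16% final TCA, then stained with 0.4% SRB in 1% acetic acid. Bound dye was solubilized in 10 mM Tris base and read at 515 nm. Output is growth percent relative to untreated controls, and GI% is 100 minus growth percent.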

SF-268 = assay: Growth inhibition of human SF268 cells assessed as cell growth at 10 uM after 48 hrs by sulforhodamine B assay; details: SF-268, 48 h, read-out: Activity; in short: as §1
T47D = assay: Growth inhibition of human T47D cells assessed as cell growth at 10 uM after 48 hrs by sulforhodamine B assay; details: read-out: Activity; in short: as §1
MOLT-4 = assay: Growth inhibition of human MOLT4 cells assessed as cell growth at 10 uM after 48 hrs by sulforhodamine B assay; details: MOLT-4, 48 h, read-out: Activity; in short: as §3
CAKI-1 = assay: Growth inhibition of human CAKI-1 cells assessed as cell growth at 10 uM after 48 hrs by sulforhodamine B assay; details: CAKI-1, 48 h, read-out: Activity; in short: as §2
MDA-MB-231 = assay: Growth inhibition of human MDA-MB-231 cells assessed as cell growth at 10 uM after 48 hrs by sulforhodamine B assay; details: MDA-MB-231, 48 h, read-out: Activity; in short: as §3
MDA-MB-468 = assay: Growth inhibition of human MDA-MB-468 cells assessed as cell growth at 10 uM after 48 hrs by sulforhodamine B assay; details: MDA-MB-468, 48 h, read-out: Activity; in short: as §3
SN12C = assay: Growth inhibition of human SN12C cells assessed as cell growth at 10 uM after 48 hrs by sulforhodamine B assay; details: read-out: Activity; in short: as §1
M14 = assay: Growth inhibition of human M14 cells assessed as cell growth at 10 uM after 48 hrs by sulforhodamine B assay; details: M14, 48 h, read-out: Activity; in short: as §3
NCI-H23 = assay: Growth inhibition of human NCI-H23 cells assessed as cell growth at 10 uM after 48 hrs by sulforhodamine B assay; details: NCI-H23, 48 h, read-out: Activity; in short: as §3
BT-549 = assay: Growth inhibition of human BT549 cells assessed as cell growth at 10 uM after 48 hrs by sulforhodamine B assay; details: BT-549, 48 h, read-out: Activity; in short: as §2
U-251 = assay: Growth inhibition of human U251 cells assessed as cell growth at 10 uM after 48 hrs by sulforhodamine B assay; details: U-251, 48 h, read-out: Activity; in short: as §1
[2] = Growth inhibition of human Hs 578T cells assessed as cell growth at 10 uM after 48 hrs by sulforhodamine B assay; details: read-out: Activity; in short: as §3
DU-145 = assay: Growth inhibition of human DU145 cells assessed as cell growth at 10 uM after 48 hrs by sulforhodamine B assay; details: DU-145, 48 h, read-out: Activity; in short: as §3
[3] = Growth inhibition of human EKVX cells assessed as cell growth at 10 uM after 48 hrs by sulforhodamine B assay; details: read-out: Activity; in short: as §3
SK-OV-3 = assay: Growth inhibition of human SKOV3 cells assessed as cell growth at 10 uM after 48 hrs by sulforhodamine B assay; details: SK-OV-3, 48 h, read-out: Activity; in short: as §1
NCI-H226 = assay: Growth inhibition of human NCI-H226 cells assessed as cell growth at 10 uM after 48 hrs by sulforhodamine B assay; details: NCI-H226, 48 h, read-out: Activity; in short: as §3
[4] = Growth inhibition of human NCI-ADR-RES cells assessed as cell growth at 10 uM after 48 hrs by sulforhodamine B assay; details: read-out: Activity; in short: as §3
NCI-H322M = assay: Growth inhibition of human NCI-H322M cells assessed as cell growth at 10 uM after 48 hrs by sulforhodamine B assay; details: read-out: Activity; in short: as §1
HT-29 = assay: Growth inhibition of human HT-29 cells assessed as cell growth at 10 uM after 48 hrs by sulforhodamine B assay; details: HT-29, 48 h, read-out: Activity; in short: as §3
RXF 393 = assay: Growth inhibition of human RXF393 cells assessed as cell growth at 10 uM after 48 hrs by sulforhodamine B assay; details: RXF 393, 48 h, read-out: Activity; in short: as §1
PC-3 = assay: Growth inhibition of human PC3 cells assessed as cell growth at 10 uM after 48 hrs by sulforhodamine B assay; details: PC-3, 48 h, read-out: Activity; in short: as §1
UACC-62 = assay: Growth inhibition of human UACC62 cells assessed as cell growth at 10 uM after 48 hrs by sulforhodamine B assay; details: UACC-62, 48 h, read-out: Activity; in short: as §1
HL-60(TB) = assay: Growth inhibition of human HL-60(TB) cells assessed as cell growth at 10 uM after 48 hrs by sulforhodamine B assay; details: HL-60, 48 h, read-out: Activity
In short: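 NCI DTP single high-dose primary screen at 10^-5 M across 60 human tumour lines. Growth percent of treated cells is taken relative to untreated controls: values of 0–100 indicate growth inhibition and values below 0 indicate cytotoxicity. Both growth percent and percentage growth inhibition are reported.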

HCT-15 = assay: Growth inhibition of human HCT15 cells assessed as cell growth at 10 uM after 48 hrs by sulforhodamine B assay; details: HCT-15, 48 h, read-out: Activity; in short: as §3

| SMILES | growth at 10 µM (OVCAR-5) | growth at 10 µM (786-0) | growth at 10 µM (OVCAR-3) | growth at 10 µM (UO-31) | growth at 10 µM (OVCAR-8) | growth at 10 µM [1] | growth at 10 µM (SF-268) | growth at 10 µM (T47D) | growth at 10 µM (MOLT-4) | growth at 10 µM (CAKI-1) | growth at 10 µM (MDA-MB-231) | growth at 10 µM (MDA-MB-468) | growth at 10 µM (SN12C) | growth at 10 µM (M14) | growth at 10 µM (NCI-H23) | growth at 10 µM (BT-549) | growth at 10 µM (U-251) | growth at 10 µM [2] | growth at 10 µM (DU-145) | growth at 10 µM [3] | also measured |
| --- | --- | --- | --- | --- | --- | --- | --- | --- | --- | --- | --- | --- | --- | --- | --- | --- | --- | --- | --- | --- | --- |
| Cc1nn(-c2ccc(Cl)cc2)c(=O)n1CCN1CCOCC1 | 92.4% | 59.4% | 79.2% | 66% | 116% | 91.3% | 48.4% | 78.3% | 90.9% | 72.4% | 57.3% | 90.3% | 89.6% | 69.8% | 64.5% | 61.5% | 42.9% | 42.7% | 78.5% | 75.5% | growth at 10 µM (SK-OV-3): 42.8%; growth at 10 µM (NCI-H226): 79.4%; growth at 10 µM [4]: 75.9%; growth at 10 µM (NCI-H322M): 92.2%; growth at 10 µM (HT-29): 104%; growth at 10 µM (RXF 393): 42.1%; growth at 10 µM (PC-3): 80.8%; growth at 10 µM (UACC-62): 82.8%; growth at 10 µM (HL-60(TB)): 105%; growth at 10 µM (HCT-15): 74.2% |
| Cc1cc(=O)oc2cc(OCCn3c(C)nn(-c4ccc(Cl)cc4)c3=O)ccc12 | 38.8% | 32.9% | 14.8% | 42.8% | 17.7% | 46.7% | 50.3% | 47.4% | 37.6% | 19.5% | 47.5% | 16.1% | 51.8% | 14.7% | 45.8% | 56.7% | 31.4% | 34.8% | 21.6% | 58.7% | growth at 10 µM (SK-OV-3): 41.1%; growth at 10 µM (NCI-H226): 50.1%; growth at 10 µM [4]: 24.7%; growth at 10 µM (NCI-H322M): 58.7%; growth at 10 µM (HT-29): 0.7%; growth at 10 µM (RXF 393): 37.4%; growth at 10 µM (PC-3): 48.5%; growth at 10 µM (UACC-62): 43.3%; growth at 10 µM (HL-60(TB)): -5.7%; growth at 10 µM (HCT-15): 17.7% |
